# HKDC1 inh: HKDC1 (human) hexokinase inhibition; inhibition, % at 20 µM; Q2TB90; recombinant HKDC1, G6PDH/diaphorase resazurin coupled fluorescence; hit rate 0.16% among 340,000;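 active means inhibition above about 35% when tested at 20 µM, limit read from the data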;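 further: plate controls were DMSO wells with enzyme for no effect and DMSO wells lacking enzyme for full effect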
#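 Test system: Recombinant HKDC1 (HK5) hexokinase enzyme, produced in-house | Input: HKDC1 at 5 µg/mL | Buffer or medium: Tris pH 8.0 buffer with MgCl2, Tween-20, BSA, BME | Schedule: 90 min reaction incubation at room temperature, dark | Technique: Resazurin-to-resorufin fluorescence via G6PDH and diaphorase coupling, 525/613 nm | Controls: DMSO wells with and without enzyme mix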
# G6PDH counter: inhibits Leuconostoc G6PDH, flagging false hits in G6PDH-based assays; hit rate 0.12% among 200,000; inhibition, % at 5 µM; AID 1020; Purified L. mesenteroides G6PDH, diaphorase/resazurin coupled fluorescence, 45 min; in the data active means inhibition above about 50%
# Diaph inh CS: inhibits diaphorase or chemically oxidizes, flagging diaphorase assay artifacts; diaphorase resazurin-to-resorufin fluorescence, NADH, 16 min; bacterial (C. kluyveri) enzyme, not human; inhibition, % at 20 µM; hit rate 0.69% among 190,000;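 active means primary screen inhibition at 20 µM above a set limit, cut at about 50% in these data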;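 further: plate controls were DMSO with full reaction for no effect and wells lacking NADH for full effect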
#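 controls = No-NADH positive control and DMSO neutral control | system = Clostridium kluyveri diaphorase enzyme | timing = reaction incubation of 16 min at room temperature | signal = resorufin fluorescence 544/590 nm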
# PfG6PD inh: PfG6PD (Plasmodium falciparum) enzyme inhibition. AID 504690. hit rate 0.78% among 350,000. inhibition, % at 20 µM. PfGluPho enzyme, NADPH resazurin-diaphorase fluorescence;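 active means inhibition reaching at least a set limit at 20 µM in the primary screen, cut at about 59% in these data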;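 further: 0% = DMSO wells with substrate and 100% = DMSO wells lacking glucose-6-phosphate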
# PfG6PD confirm: confirmation of Plasmodium falciparum G6PD inhibitors | shares compounds with PfG6PD inh | AID 504753 | recombinant PfGluPho, NADPH-diaphorase-resazurin fluorescence | inhibition, % at 20 µM | hit rate 34% among 2,400;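 active means inhibition of at least 50% at 20 µM in any single replicate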;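 further: 0% = DMSO with substrate and 100% = DMSO lacking glucose-6-phosphate substrate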
# Diaphorase 10uM: diaphorase inhibition or oxidation at 10 uM NADPH; shares compounds with PfG6PD inh; diaphorase-coupled resazurin reduction, fluorescence, NADPH 10 uM; inhibition, % at 20 µM; hit rate 39% among 820;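 active means average inhibition reaching 50% or more with the compound at 20 µM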;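 further: resorufin red fluorescence formed as diaphorase reduces resazurin using NADPH; 0% = DMSO with enzyme and 100% = DMSO without enzyme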
# Diaphorase 30uM: inhibits diaphorase or oxidizes, flagging false PfG6PD hits; shares compounds with PfG6PD inh; Diaphorase/resazurin coupled assay, resorufin fluorescence, 30 uM NADPH; inhibition, % at 20 µM; hit rate 29% among 820;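 active means inhibition averaging 50% or more, tested at 20 µM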;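 further: 0% = DMSO with enzyme and 100% = DMSO wells lacking diaphorase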
# Numbers without * were called inactive; . = not tested or not shown. Rows were chosen to be rich in hits. Some 1.2% of all compounds tested hit in one or more screens of this group.
SMILES,HKDC1 inh,G6PDH counter,Diaph inh CS,PfG6PD inh,PfG6PD confirm,others
O=[N+]([O-])c1ccc(-c2nc3ccc([N+](=O)[O-])cc3[nH]2)cc1,-4,-1,14,86*,42,
O=c1cc(CN2CCN(c3ccc(O)cc3)CC2)nc2scc(-c3ccccc3)n12,7,10,27,65*,29,
CCOC(=O)c1nn(-c2ccc(C)cc2)c(=O)c2c(N)scc12,7,34,28,40,.,
CCOc1ccc(NC2=CC(=O)C(=O)c3ccccc32)cc1,22,.,.,29,.,
COc1cc(CCCN2CCNC[C@H]2Cc2cccc3ccccc23)cc(OC)c1OC,-3,.,.,0,.,
Nc1nc(-c2ccc3c(c2)NC(=O)CO3)cs1,-6,8,11,3,.,
CN(C(=O)CSc1nnc(C2CC2)n1C1CC1)C1(C#N)CCCCC1,-2,.,.,-4,.,
O=[N+]([O-])c1ccc(SCCc2ccccn2)cc1,0,.,.,43,.,
CC(C)(C)OC(=O)C[C@@H]1C/C=C\C[C@H](CC(=O)N(CCO)Cc2ccccc2)C(=O)NCCOC1=O,-5,.,.,9,.,
C/C(=N\Nc1ccc(C)c(Cl)c1)c1cccnc1,1,.,.,96*,37,
CC1Sc2ccc(S(=O)(=O)N3CCC(C(=O)Nc4ccc(Cl)cc4)CC3)cc2NC1=O (centres undefined),7,.,.,19,.,
CN(C)S(=O)(=O)c1cccc(C(=O)Nc2cc(S(=O)(=O)N3CCOCC3)ccc2O)c1,-4,.,.,11,.,
O=C1Nc2cc(C(=O)NCCN3CCCCCC3)ccc2S/C1=C/c1ccccc1F,.,.,.,99*,45,
Cc1cc(C(=O)O)ccc1-n1c(C)cc(C=C2C(=O)c3ccccc3C2=O)c1C,2,0,29,80*,47*,Diaphorase 10uM=60*;Diaphorase 30uM=41
CC(C)(C)c1ccc(NC(=O)CN2C(=O)NC(C)(C3CC3)C2=O)cc1 (centres undefined),4,.,.,-3,.,
Cc1cc(=O)oc2cc(OCC(=O)N3CCCC3)ccc12,-6,.,.,1,.,
Nc1cc(N)c(OCC(F)(F)F)cc1OCC(F)(F)F,21,51*,50*,99*,94*,Diaphorase 10uM=34;Diaphorase 30uM=22
Cc1ccc(-c2ccc(/C=C/C(=O)c3ccccc3)o2)cc1,-11,-7,19,11,.,
Cc1ccc(-n2nnnc2CNC(=O)c2ccc3c(c2)OCO3)cc1C,1,.,.,5,.,
O=C(O)CCS(=O)(=O)c1cccc2cccnc12,-8,0,18,-1,.,
Cc1nc(Nc2cnc(/C=C/c3cc(C(=O)Nc4cccc(C(F)(F)F)c4)ccc3C)cn2)cc(N2CCNCC2)n1,-9,.,.,62*,-12,
CCCn1cc(S(=O)(=O)CC(=O)Nc2ccc(OC)cc2OC)c2ccccc21,17,19,48,67*,68*,Diaphorase 10uM=42;Diaphorase 30uM=33
N#Cc1ccc2c(=O)n(-c3ccccc3)sc2c1,.,.,.,123*,108*,Diaphorase 10uM=5;Diaphorase 30uM=-6
N#Cc1ccc(N=c2ssnc2Cl)cc1,-13,9,16,93*,56*,Diaphorase 10uM=-32;Diaphorase 30uM=-24
O=C(CSc1ccccc1)Nc1nnc(COc2ccc(Cl)cc2)s1,-26,18,8,78*,43,
SMILES,HKDC1 inh,G6PDH counter,Diaph inh CS,PfG6PD inh,PfG6PD confirm,others
CCn1c([N+](=O)[O-])nc2c1c(=O)[nH]c(=O)n2C,2,15,-4,67*,52*,Diaphorase 10uM=37;Diaphorase 30uM=32
COc1ccc2c(c1)OC[C@H]1[C@H]2N2C(=O)CN(CCc3c[nH]c4ccccc34)C(=O)[C@@]2(C)[C@H]1c1ccccc1,9,.,.,5,.,
CC1(C)Oc2ccc3ccc(=O)oc3c2[C@@H](O)[C@@H]1O,-2,.,.,-18,.,
O=C1OC(c2ccccc2)(c2ccc3cc(O)ccc3c2)c2ccccc21 (centres undefined),15,.,.,62*,-10,
N#CC1=C2SCN(Cc3ccco3)CN2C(=O)CC1c1cccc2ccccc12 (centres undefined),14,28,42,63*,15,
NC(=O)c1nc2c([nH]c1=O)CCCC2,.,.,.,5,.,
COc1ccc(-c2cc3ccc(F)cc3cn2)cc1,-1,.,.,69*,22,
COc1ccc(-c2csc(/C(C#N)=C\c3ccc(OC)c([N+](=O)[O-])c3)n2)cc1,-10,-1,12,-9,.,
O=[N+]([O-])c1ccc(Oc2cccc3cccnc23)c([N+](=O)[O-])c1,18,-1,20,119*,95*,Diaphorase 10uM=85*;Diaphorase 30uM=75*

# Screens as filed in PubChem.
